Assays:
[1] = biological target: EGFR^Del19/T790M/C797S (Homo sapiens, UniProt P00533, C797S/DEL746-750/T790M); test: In vitro enzymatic activity assay; format: biochemical
In short: (§1)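 Reaction mix: 40 mM Tris pH 7.4, 10 mM MgCl2, 0.1 mg/mL BSA, 1 mM DTT, 10 μM ATP, 25 ng kinase and 0.2 mg/mL poly(Glu,Tyr) substrate. Test compound diluted in 10% DMSO before addition, giving 1% DMSO final. Residual ATP read by luminescence, with signal inverse to kinase activity. IC50 from nonlinear regression of normalized dose–response data.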

[2] = biological target: EGFR^L858R/T790M/C797S (Homo sapiens, UniProt P00533, C797S/L858R/T790M); test: In vitro enzymatic activity assay; format: biochemical
In short: as §1

- IC50 [1]: 1430 ± 22 nM
- IC50 [2]: 1220 ± 31 nM
Compound: Oc1ccccc1-c1nc(NCCN2CCNCC2)c2ccccc2n1 [4a, 2-(4-((2-(Piperazin-1-yl)ethyl)amino)quinazolin-2-yl)phenol]

— paper PMC10795152 (ACS Omega, 2024)
